SENP1 FRET inh – SENP1 (human) catalytic domain inhibition. Q9P0U3. recombinant SENP1 catalytic domain, CyPet-SUMO1-YPet FRET cleavage. inhibition, % at 10 µM. 360,000 tested, 0.21% active. AID 624204;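 active = inhibition at least 30% at 10 µM, raw YFP signal under a set limit, fluorescence ratio 0.5 to 1.5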;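 note: 0% = enzyme with DMSO and 100% = no enzyme wells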
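material = recombinant human SENP1 catalytic domain, His6-tagged | quantity = 20 pM enzyme | reagent = 25 nM SUMO1 FRET substrate | compound dosing = 10 µM single point, 0.5% DMSO | timing = 50 min enzyme reaction, room temperature, light-protected | detection = FRET, CFP and YFP emission | control set = no-enzyme low, enzyme-DMSO high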
HNF4A DNA FP – change in binding of human HNF4 alpha to DNA; 360,000 tested, 0.3% active; activity change, % at 10 µM; HNF4a-FITC DNA binding, fluorescence polarization, 1 h; in the data active = activity change above about 30%, passing the limit was not always enough
Rpn11 inh – inhibitors of human proteasome Rpn11; calls only at 20 µM; O00487; AID 588493; 360,000 tested, 0.59% active; human 26S proteasome, Ub4-pepOG fluorescence polarization; 20S core pre-blocked with epoxomicin;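 active = inhibition at 20 µM, scaled to each plate's controls, above about 33%, limit read from the data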
CSN deneddyl inh – inhibitors of human CSN-mediated cullin deneddylation; Purified CSN, SCF-Nedd8-OG deneddylation, fluorescence polarization; Q92905; AID 651999; 360,000 tested, 0.38% active; inhibition, % at 12.5 µM;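 active = pattern-corrected inhibition above about 35%, with an unprinted fluorescence ratio check between 0.5 and 1.5, limit read from the data, passing the limit was not always enough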;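 note: 0% = enzyme with substrate and 100% = substrate without enzyme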
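assay system = purified human Csn5 enzyme expressed in HEK293T cells | amount = 0.24 nM enzyme | buffer or medium = Tris/NaCl/DTT buffer, pH 7.5 | reagent = 10 nM SCFSkp2-Nedd8OG | compound = one concentration, 12.5 µM, 0.25% DMSO | times = 90 min reaction at room temperature | signal = FP | read-out basis = % inhibition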
SUMO HTRF inh – inhibitors of human SUMOylation (UBC9); P63279; HTRF SUMOylation assay, SAE1/SAE2 + UBC9, in vitro; inhibition, % at 35 µM; 290,000 tested, 0.36% active; AID 2006; in the data active = inhibition above about 50%, passing the limit was not always enough
TPT1 inh – C. albicans TPT1 enzyme inhibition. recombinant caTPT1, FP RNA substrate dephosphorylation. inhibition, % at 5 µM. 300,000 tested, 0.81% active. AID 1962;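 active = inhibition above the mean of all tested compounds plus 3 SD, set per screening campaign, cut at about 24% in these data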;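 note: plate controls were DMSO alone for no effect and ferristatin control at 100 nM for full effect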
caTPT1 confirm – TPT1 (C. albicans) inhibition, confirmation; shares compounds with TPT1 inh; recombinant caTPT1, fluorescence polarization, RNase T1 coupled; inhibition, % at 5 µM; 2,400 tested, 74% active;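 active = inhibition above the primary screen limit, the mean inhibition of all tested compounds plus 3 SD, cut at about 25% in these data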
RNase T1 inh – blocks Aspergillus oryzae RNase T1, a TPT1 counter-screen; AID 2153; shares compounds with TPT1 inh; RNase T1 cleavage, fluorescence polarization, 1536-well; inhibition, % at 5 µM; 2,400 tested, 83% active;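 active = inhibition above the solvent-only control well mean plus 3 SD, limit set per screening run, cut at about 23% in these data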;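 note: plate controls were DMSO wells with enzyme for no effect and wells without RNase T1 for full effect; inhibitors block cleavage so intact labeled substrate keeps polarization high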
Rpn11 inh conf – Rpn11 inhibition confirmation, single concentration; shares compounds with Rpn11 inh; purified human 26S proteasome, Ub4-pepOG fluorescence polarization; proteasome pretreated with epoxomicin; inhibition, % at 20 µM; 1,900 tested, 29% active; AID 602318
MMP-2 counter-1 – MMP-2 (human) inhibition counter-screen. shares compounds with Rpn11 inh. recombinant MMP-2, FRET peptide cleavage fluorescence. inhibition, % at 20 µM. 1,900 tested, 4% active. AID 602330;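 note: human MMP-2 activated beforehand with APMA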
Thrombin FP – blocks bovine thrombin, flagging nonselective RPN11 hits; shares compounds with Rpn11 inh; bovine thrombin cleavage of Ub4-pepOG, fluorescence polarization; inhibition, % at 20 µM; 1,900 tested, 13% active;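 active = mean inhibition at least 40% at 20 µM, or signal 3 deviations below plate average, so some actives read negative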;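 note: plate controls were thrombin with DMSO for no effect and buffer wells lacking thrombin for full effect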
Target sequence (P00735 whole entry, looked up): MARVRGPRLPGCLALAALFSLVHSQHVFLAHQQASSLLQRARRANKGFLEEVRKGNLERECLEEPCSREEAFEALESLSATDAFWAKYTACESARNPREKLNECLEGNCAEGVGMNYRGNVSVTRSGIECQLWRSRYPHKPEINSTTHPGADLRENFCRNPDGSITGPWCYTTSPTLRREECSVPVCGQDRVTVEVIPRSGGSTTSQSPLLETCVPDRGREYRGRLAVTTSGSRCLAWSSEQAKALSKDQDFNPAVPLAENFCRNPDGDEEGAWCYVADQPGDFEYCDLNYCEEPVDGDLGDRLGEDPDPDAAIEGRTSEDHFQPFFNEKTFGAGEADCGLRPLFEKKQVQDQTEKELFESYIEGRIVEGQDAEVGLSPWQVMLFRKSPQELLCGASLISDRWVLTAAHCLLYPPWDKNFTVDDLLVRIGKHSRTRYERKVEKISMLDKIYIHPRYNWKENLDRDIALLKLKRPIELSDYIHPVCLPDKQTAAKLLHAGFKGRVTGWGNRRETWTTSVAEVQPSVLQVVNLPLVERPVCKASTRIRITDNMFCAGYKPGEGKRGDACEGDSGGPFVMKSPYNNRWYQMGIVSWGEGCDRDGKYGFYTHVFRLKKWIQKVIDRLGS
CSN deneddyl val – Csn5 (human) deneddylation inhibition, single-concentration validation. shares compounds with CSN deneddyl inh. Csn5 deneddylation of SCF-Nedd8OG, fluorescence polarization, 90 min. inhibition, % at 16.6 µM. 540 tested, 62% active. AID 720654; in the data active = inhibition above about 50%;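 note: 0% = DMSO with enzyme and 100% = no enzyme wells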
MMP-2 counter-2 – MMP-2 (human) inhibition, counter-screen for CSN hits | 540 tested, 33% active | shares compounds with CSN deneddyl inh | recombinant MMP-2, FRET substrate fluorescence, 60 min | inhibition, % at 16.6 µM;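 active = corrected plate-normalized z-score of 5 or more, or -5 or less, or inhibition of 15% or more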;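 note: plate controls were DMSO wells with enzyme for no effect and buffer wells lacking MMP-2 for full effect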
Thrombin cntr – thrombin (bovine) inhibition, counter-screen for CSN hits. shares compounds with CSN deneddyl inh. bovine thrombin cleavage of Ub4-pepOG, fluorescence polarization. inhibition, % at 16.6 µM. 540 tested, 49% active. AID 720656;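 active = inhibition at or above a set limit, with a fluorescence interference ratio between 0.5 and a set maximum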
The depositor's hits bear a star; i = inactive; / = no result shown; + = active, no number. Hits are enriched below; roughly 1.8% of the tested compounds scored in any of these assays. Cut-off read from the data, not from the text of the source, unless noted: active = inhibition above about 40%; inactive = the rest.

SMILES	SENP1 FRET inh	HNF4A DNA FP	Rpn11 inh	CSN deneddyl inh	SUMO HTRF inh	TPT1 inh	caTPT1 confirm	RNase T1 inh	CSN deneddyl val	MMP-2 counter-2	Thrombin cntr	others
Cc1ccc(N=Nc2c(O)[nH]c3ccc(F)cc23)cc1	28	106	/	124	-8	18	/	/	/	/	/
O=C(O)CCC(C(=O)O)n1c(O)c(C2=c3ccccc3=NC2=O)sc1=S (stereo not given)	0	-2	i	1	10	-1	/	/	/	/	/
C/C(CCc1ccco1)=N\NC(=O)CNc1cccc2ccccc12	-6	-1	i	9	66	0	/	/	/	/	/
N#C/C(=C/c1ccc(N2CCCCCC2)o1)c1ccc(Cl)cc1	-6	110	/	78*	7	158*	187*	172*	188*	-34*	58*
Cc1cccn2c(=O)c(/C=C3\SC(=S)NC3=O)c(NCCCN3CCOCC3)nc12	-36	109*	/	85*	11	121*	122*	120*	81*	-18	47*
CC1(C)Cc2cccc(OCC(=O)N3CCN(c4ccc(F)cc4)CC3)c2O1	-1	1	i	3	/	-5	/	/	/	/	/
Cc1ccc(NC(=O)CN(C)C(=O)c2cc(-c3ccco3)nc3ccccc23)cc1	9	-25	i	51*	/	25*	10	14	/	10	-6
Cn1c(-c2ccc(C=O)s2)nc2c3ccccc3c3ccccc3c21	-13	-40	i	47*	97*	34*	52*	63*	/	-18	-72
O=C(O)Cn1cc(/C=N/Nc2ccc([N+](=O)[O-])cn2)c2ccccc21	68	6	i	8	8	/	/	/	/	/	/
COC1=CC(=Cc2c(N)n3nc(CC(=O)N4CCOCC4)sc3nc2=O)C=C(OC)C1=O	-22	62*	/	88*	18	50*	132*	131*	94*	-20	83*
C=CCn1c(-c2cc(Cl)ccc2OC)n[nH]c1=S	3	-3	i	-5	9	-2	/	/	/	/	/
O=C(NN1C(=O)/C(=C/c2ccc(O)c(O)c2)SC1=S)c1ccccc1	32	33	/	50*	24	31*	44*	57*	63*	20*	33*
CC(OC(=O)c1cccs1)C(=O)NCc1cccs1 (stereo not given)	2	2	i	-2	5	-10	/	/	/	/	/
NS(=O)(=O)c1ccc(NC(=O)CN(C(=O)C(F)(F)F)C2CCCC2)cc1	4	3	i	0	/	/	/	/	/	/	/
COc1cc(/C=C2/SC(=S)N(CC3CCCO3)C2=O)ccc1O (stereo not given)	-23	41*	/	58*	0	39*	41*	51*	65*	-4	75*
COc1cc(/C=C2\SC(=S)N(C(Cc3ccccc3)C(=O)O)C2=O)ccc1O (stereo not given)	-1	35*	+	36*	19	33*	37*	49*	56*	6	68*	Rpn11 inh conf=62*;MMP-2 counter-1=-17;Thrombin FP=79*
CCOC(=O)/C(=C/C1=CC(=C/N(C)C)/C(=O)O1)C(C)=O	-29	66*	/	93*	-1	124*	140*	138*	121*	-23	82*
CC[n+]1c(/C=C/N(C)c2ccccc2)oc2ccc(F)cc21	1	60*	/	37*	16	55*	72*	81*	122*	-4	47*
Cc1nnc(-c2cnn(C)c2N)n1Cc1ccc(Cl)cc1	1	0	i	-3	12	-6	/	/	/	/	/
NC(=O)NC(=O)CC1S/C(=N/N=C2\CSC(=O)N2)NC1=O (stereo not given)	1	1	i	2	-23	1	/	/	/	/	/
Cn1c2c(c(=O)n(C)c1=O)C(c1ccc(Cl)cc1)C(C#N)=C(N)O2 (stereo not given)	-6	4	i	-9	9	1	/	/	/	/	/
CC1=NN2C(=N)/C(=C\c3ccc(SCc4ccccc4)o3)C(=O)N=C2S1	-44	5	i	8	32	14	/	/	/	/	/
COc1ccc(NC(=O)CCNC(=O)C2CCN(S(=O)(=O)c3ccc(F)cc3)CC2)cc1OC	3	-2	i	1	13	-1	/	/	/	/	/
CN(C)c1ccc(/C=C2\C(=N)N3N=C(CC(=O)N4CCCCC4)SC3=NC2=O)cc1	-22	135	/	90*	/	122*	140*	148*	76*	-57*	94*
COc1cc(/C=C2\SC(=S)N(NC(=O)c3cccnc3)C2=O)ccc1O	49*	52*	/	39*	14	25*	34*	42*	65*	9	35*
CN(C)c1ccc(/C=C2\CCC/C(=C\c3ccccc3)C2=O)cc1	-25	106	/	73*	14	104*	111*	109*	91*	-9	36*
Cc1nc2ccccn2c1C(=O)N/N=C/c1cc(C)n(-c2ccc(Br)cc2)c1C	-10	-3	i	0	1	0	/	/	/	/	/
O=C1CC(=O)N(Cc2ccco2)C(=O)N1	-25	-5	+	66*	27	92*	47*	59*	38	25*	44*	Rpn11 inh conf=125*;MMP-2 counter-1=38;Thrombin FP=64*
C=CCSC1=N/C(=C\C=C\c2ccco2)C(=O)S1	3	1	i	57*	43	29*	28*	38*	68*	30*	8

Screens (PubChem BioAssay)
